From ChEMBL document CHEMBL1828510, “Synthesis of 3-heteroarylthioquinoline derivatives and their in vitro antituberculosis and cytotoxicity studies” (Eur J Med Chem, 2011)

Tested on: NIH3T3
Experiment: Cytotoxicity against mouse NIH/3T3 cells after 48 hrs by MTT assay
Type: cell-based
Conditions: NIH3T3, 48 h
In short: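 NIH 3T3 mouse embryonic fibroblasts kept in DMEM + 10% FBS at 37 °C, 5% CO2. Seeded at 10,000 cells/well in medium with 5% FBS and left 24 h to attach. Compounds dissolved in DMSO, diluted in serum-free medium, serial concentrations, 48 h exposure, triplicates. MTT (5 mg/mL stock) added for 4 h, formazan taken up in DMSO, A570 read. Viability calculated as % of untreated control; IC50 taken from the dose curve.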

Compound	IC50
Cc1nnc(Sc2c(-c3ccc(Cl)cc3)nc3ccccc3c2-c2ccccc2)s1	1260 µM
Cc1nnc(Sc2c(-c3ccc(Br)cc3)nc3ccccc3c2-c2ccccc2)s1	2050 µM
